Data published in ChEMBL document CHEMBL1955814, “Tailoring of integrin ligands: probing the charge capability of the metal ion-dependent adhesion site” (J Med Chem, 2012).

Experiments:
[1] = target: Integrin alpha-IIb/beta-3 (Homo sapiens, UniProt P05106+P08514); experiment: Displacement of extracellular matrix protein fibrinogen from human integrin alpha2bbeta3 after 1 hr by competitive ELISA; assay type: protein-complex assay
Summary of the method: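 Plates coated overnight at 4 °C with 10 μg/mL fibrinogen in carbonate buffer pH 9.6, blocked with 1% BSA in Tris buffer containing 1 mM Ca2+, Mg2+ and Mn2+. Inhibitor (0.00013−10 μM final) plus 2.5 μg/mL final soluble human αIIbβ3 for 1 h at RT. Bound integrin detected with anti-CD41b and peroxidase secondary antibody, A450.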

[2] = Apparent permeability across human Caco2 cells after 30 to 150 mins; assay type: ADME, cell-based; settings: Caco-2
Summary of the method: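 Caco-2 monolayers, passage 52−60, grown 21−23 days on polycarbonate inserts (0.4 μm pores, 1.1 cm²) until TEER stable at 300−500 Ω cm². Apical-to-basolateral transport at 37 °C with shaking after 30 min buffer preincubation. Basolateral samples at 30, 60, 90, 120 and 150 min, replaced with fresh buffer. Mass balance done per compound.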

Chain of Integrin alpha-IIb/beta-3 (P05106 27-788 limits assumed): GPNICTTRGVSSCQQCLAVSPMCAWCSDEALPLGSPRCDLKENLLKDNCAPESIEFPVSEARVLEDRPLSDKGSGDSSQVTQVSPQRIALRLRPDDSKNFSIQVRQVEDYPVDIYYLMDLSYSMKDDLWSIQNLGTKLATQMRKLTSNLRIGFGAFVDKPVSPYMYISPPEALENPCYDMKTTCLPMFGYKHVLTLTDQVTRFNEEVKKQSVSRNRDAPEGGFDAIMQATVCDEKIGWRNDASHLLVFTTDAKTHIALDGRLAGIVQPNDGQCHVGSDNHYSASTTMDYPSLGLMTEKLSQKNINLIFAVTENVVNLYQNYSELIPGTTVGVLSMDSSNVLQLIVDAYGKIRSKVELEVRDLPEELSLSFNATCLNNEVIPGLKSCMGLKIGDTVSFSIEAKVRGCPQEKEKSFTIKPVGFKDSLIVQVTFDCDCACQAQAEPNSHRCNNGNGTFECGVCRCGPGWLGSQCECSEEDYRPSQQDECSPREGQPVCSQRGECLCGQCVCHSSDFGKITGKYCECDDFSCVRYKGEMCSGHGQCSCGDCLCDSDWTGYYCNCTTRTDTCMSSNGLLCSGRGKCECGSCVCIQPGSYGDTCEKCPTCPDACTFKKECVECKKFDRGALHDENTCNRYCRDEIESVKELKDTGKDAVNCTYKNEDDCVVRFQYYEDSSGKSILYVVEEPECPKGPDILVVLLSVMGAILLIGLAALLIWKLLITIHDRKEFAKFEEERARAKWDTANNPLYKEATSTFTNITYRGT
Chain of Integrin alpha-IIb/beta-3 (P08514 32-887 limits assumed): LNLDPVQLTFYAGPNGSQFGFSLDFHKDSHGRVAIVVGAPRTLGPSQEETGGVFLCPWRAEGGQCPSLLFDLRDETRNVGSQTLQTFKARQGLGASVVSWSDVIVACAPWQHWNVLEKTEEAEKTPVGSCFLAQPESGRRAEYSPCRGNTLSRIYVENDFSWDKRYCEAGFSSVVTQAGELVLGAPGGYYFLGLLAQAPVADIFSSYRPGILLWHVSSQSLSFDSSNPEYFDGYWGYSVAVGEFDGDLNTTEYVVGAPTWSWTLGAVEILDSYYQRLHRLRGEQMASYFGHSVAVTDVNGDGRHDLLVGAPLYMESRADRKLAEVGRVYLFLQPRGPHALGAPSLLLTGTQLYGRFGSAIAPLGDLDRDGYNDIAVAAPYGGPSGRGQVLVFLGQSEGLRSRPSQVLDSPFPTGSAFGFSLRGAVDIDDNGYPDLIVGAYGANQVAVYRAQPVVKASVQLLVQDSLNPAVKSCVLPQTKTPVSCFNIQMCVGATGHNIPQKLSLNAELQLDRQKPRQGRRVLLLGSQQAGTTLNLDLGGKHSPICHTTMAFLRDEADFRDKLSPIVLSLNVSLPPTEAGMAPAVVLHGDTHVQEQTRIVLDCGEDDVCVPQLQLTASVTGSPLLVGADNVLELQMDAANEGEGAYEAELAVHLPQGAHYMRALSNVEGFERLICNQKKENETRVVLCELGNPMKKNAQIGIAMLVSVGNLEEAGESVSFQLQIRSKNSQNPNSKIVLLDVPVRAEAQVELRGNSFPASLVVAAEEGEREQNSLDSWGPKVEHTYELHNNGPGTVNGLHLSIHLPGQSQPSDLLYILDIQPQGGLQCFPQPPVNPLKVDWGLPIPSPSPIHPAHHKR
Chain of Integrin alpha-IIb/beta-3 (P08514 891-1039 limits assumed): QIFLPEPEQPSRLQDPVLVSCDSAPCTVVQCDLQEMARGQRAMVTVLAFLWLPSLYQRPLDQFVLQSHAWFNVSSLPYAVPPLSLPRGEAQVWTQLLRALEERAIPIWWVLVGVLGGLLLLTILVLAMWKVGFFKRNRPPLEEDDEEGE

| SMILES | IC50 ([1]; read-out: IC50) [nM] | Papp [2] [×10⁻⁶ cm/s] | IC50 [1] |
| --- | --- | --- | --- |
| O=C(NC[C@H](NS(=O)(=O)c1ccccc1)[PH](=O)O)c1ccc(OCCC2CCNCC2)cc1 | 1.2 | < 0.01 |  |
| O=C(NC[C@@H](NS(=O)(=O)c1ccccc1)[PH](=O)O)c1ccc(OCCC2CCNCC2)cc1 | 6.3 | < 0.01 |  |
| O=C(NC[C@H](NS(=O)(=O)c1ccccc1)P(=O)(O)O)c1ccc(OCCC2CCNCC2)cc1 | 22.7 | < 0.01 |  |
| O=C(NC[C@@H](NS(=O)(=O)c1ccccc1)P(=O)(O)O)c1ccc(OCCC2CCNCC2)cc1 | 136 | < 0.01 |  |
| COP(=O)(O)[C@H](CNC(=O)c1ccc(OCCC2CCNCC2)cc1)NS(=O)(=O)c1ccccc1 | 3.3 | < 0.01 |  |
| COP(=O)(O)[C@@H](CNC(=O)c1ccc(OCCC2CCNCC2)cc1)NS(=O)(=O)c1ccccc1 | 1150 |  |  |
| O=C(NC[C@H](NS(=O)(=O)c1ccccc1)P(O)(O)=S)c1ccc(OCCC2CCNCC2)cc1 | 62.5 |  |  |
| O=C(NC[C@@H](NS(=O)(=O)c1ccccc1)P(O)(O)=S)c1ccc(OCCC2CCNCC2)cc1 | 1320 |  |  |
| O=C(NC[C@@H](NS(=O)(=O)c1ccccc1)C(=O)O)c1ccc(OCCC2CCNCC2)cc1 | 4.4 |  |  |
| COP(=O)(OC)[C@H](CNC(=O)c1ccc(OCCC2CCNCC2)cc1)NS(=O)(=O)c1ccccc1 |  |  | Not Active |
| COP(=O)(OC)[C@@H](CNC(=O)c1ccc(OCCC2CCNCC2)cc1)NS(=O)(=O)c1ccccc1 |  |  | Not Active |
| O=C(NC[C@H](NS(=O)(=O)c1ccccc1)C(=O)O)c1ccc(OCCC2CCNCC2)cc1 | 0.81 |  |  |
| OC[C@@H](O)[C@@H](O)[C@H](O)[C@H](O)CO [MANNITOL] |  | 2.4 |  |
| CCCCS(=O)(=O)N[C@@H](Cc1ccc(OCCCCC2CCNCC2)cc1)C(=O)O [TIROFIBAN] |  | < 0.01 |  |
